Data taken from ChEMBL document CHEMBL5357040, “Synthesis and migrastatic activity of cytochalasin analogues lacking a macrocyclic moiety” (RSC Med Chem, 2024).
Active and inactive are the calls of the source. No cut-off for these calls is given here.

Legend:
BLM = assay: Migrastatic activity against human BLM cells assessed as decrease in cell migration at 10 uM incubated for 24 hrs by spheroid invasion assay; type: functional, cell-based
Method in brief: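 BLM spheroids formed over 2 days, embedded singly in 1.5 mg mL⁻¹ rat-tail type I collagen (1× DMEM, 1% FBS), polymerized at 37 °C, overlaid with medium; 10 μM treatment. Imaged at 0 and 24 h; invasiveness as spheroid area increase. Three independent experiments, ≥8 spheroids each; one-way ANOVA.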

[1] = Inhibition of actin (unknown origin) polymerization at 10 uM by spectrophotometer analysis; details: Homo sapiens
Method in brief: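 Pyrene-labelled actin (0.4 mg mL⁻¹) in G-buffer with compound at 10 μM or DMSO control; polymerization started with 10× actin polymerization buffer. Fluorescence (ex 360 nm, em 420 nm) followed over time until plateau.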

HT-1080 [2] = assay: Inhibition of actin in human HT-1080 cells assessed as effect on actin cytoskeleton at 10 uM incubated for 2 mins by fluorescence microscopic analysis; type: cell-based
Method in brief: (§1)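 HT1080 cells on glass-bottom plates stained with SPY650-FastAct; untreated cells imaged every 20 s for 15 min, then compound (10 or 50 μM) added to same well and recorded 15 min at 20 s/frame by fluorescence time-lapse; actin cytoskeleton and morphology assessed from video.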

HT-1080 [3] = assay: Inhibition of actin in human HT-1080 cells assessed as effect on actin cytoskeleton at 10 uM incubated for 5 mins by fluorescence microscopic analysis; type: cell-based; method in brief: as §1
HT-1080 [4] = assay: Effect on cell morphology in human HT-1080 cells at 50 uM incubated for 5 mins by fluorescence microscopic analysis; type: functional, cell-based; method in brief: as §1

| SMILES | Activity (BLM) | inhibition [1] | inhibition (HT-1080 [2]) | inhibition (HT-1080 [3]) | Activity (HT-1080 [4]) |
| --- | --- | --- | --- | --- | --- |
| COC(=O)[C@@]12C(=O)N[C@@H](Cc3ccccc3)[C@@H]1[C@H](C)C(C)=C[C@@H]2CCCOCc1ccccc1 | Active | Active | – | – | – |
| CC1=C[C@H](CCOCCc2ccccc2)[C@]2(CO)C(=O)N[C@@H](Cc3ccccc3)[C@@H]2[C@@H]1C | Active | Active | – | – | – |
| C=C1[C@@H](C)[C@H]2[C@H](Cc3ccccc3)NC(=O)[C@@]2(C(=O)OC)[C@@H](CCOCCc2ccccc2)[C@@H]1O | Active | Active | inactive | Active | Active |
| C=C1[C@@H](C)[C@H]2[C@H](Cc3ccccc3)NC(=O)[C@]23[C@H](OC(C)=O)/C=C/[C@@](C)(O)C(=O)[C@@H](C)C/C=C/[C@H]3[C@@H]1O | inactive | – | Active | – | – |
| C=C1[C@@H](C)[C@H]2[C@H](Cc3ccccc3)NC(=O)[C@]23OC(=O)/C=C/[C@H](O)CCC[C@@H](C)C/C=C/[C@H]3[C@@H]1O | inactive | – | Active | – | – |
| COC(=O)[C@@]12C(=O)N[C@@H](Cc3ccccc3)[C@@H]1[C@H](C)[C@@](C)(Cl)[C@H](O)[C@@H]2CCOCCc1ccccc1 | – | Active | – | – | – |
